Measurements as given in ChEMBL document CHEMBL1137561 (J Med Chem, 2007).

Columns and labels:
[1] = Selectivity index, ratio of CC50 for MT4 cells to EC50 for HIV1 NL43 infected MT4 cells; assay type: functional
[2] = target: Human immunodeficiency virus type 1 reverse transcriptase (Human immunodeficiency virus 1, UniProt Q72547, Y188L); test: Inhibition of HIV1 reverse transcriptase Y188L mutant
[3] = Resistance index, Ratio of EC50 for drug-resistant HIV1 with RT Y188L mutation in MT4 cells to EC50 for HIV1 NL43 in MT4 cells
[4] = test system: Human immunodeficiency virus 1; test: Antiviral activity against HIV1 with reverse transcriptase Y188L mutation in MT4 cells assessed as inhibition of viral induced cytopathic effect by MTT method; assay type: functional, organism-based; settings: Human immunodeficiency virus 1, MT4
Summary of the method: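 MT-4 cells infected with the HIV-1 NNRTI-resistant mutant strain. Viable cells scored at day 5 post-infection by the MTT tetrazolium colorimetric method. Values are means ± SD from at least two experiments.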

[5] = Resistance index, Ratio of EC50 for drug-resistant HIV1 with RT K103N mutation in MT4 cells to EC50 for HIV1 NL43 in MT4 cells
[6] = Inhibition of HIV1 reverse transcriptase Y1811 mutant; parameters: species or system Human immunodeficiency virus 1
Summary of the method: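 Recombinant HIV-1 RT Y181I mutant, purified to >95%, 10 min preincubation with inhibitor. Radioactive nucleotide incorporation into poly(rA)/oligo(dT) 10:1 was followed at varied nucleotide substrate levels, sampling every 2 min for initial velocities. Inhibitor spanned 0.2–5 Ki. Ki came from Lineweaver-Burk and Dixon plots. Means ± SD of at least three experiments.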

[7] = target: Human immunodeficiency virus type 1 reverse transcriptase (Human immunodeficiency virus 1, UniProt Q72547, K103N); test: Inhibition of HIV1 reverse transcriptase K103N mutant
[8] = target: Human immunodeficiency virus type 1 reverse transcriptase (Human immunodeficiency virus 1, UniProt Q72547, V106A); test: Inhibition of HIV1 reverse transcriptase V106A mutant
[9] = test system: Human immunodeficiency virus 1; test: Antiviral activity against HIV1 with reverse transcriptase IRLL98 mutation in MT4 cells assessed as inhibition of viral induced cytopathic effect by MTT method; assay type: functional, organism-based; settings: Human immunodeficiency virus 1, MT4
[10] = test system: Human immunodeficiency virus 1; test: Antiviral activity against HIV1 NL43 in MT4 cells assessed as inhibition of viral induced cytopathic effect after 5 days by MTT method; settings: Human immunodeficiency virus 1, NL43, MT4, 120 h
[11] = target: Human immunodeficiency virus type 1 reverse transcriptase (Human immunodeficiency virus 1, UniProt Q72547); test: Inhibition of wild type HIV1 3B reverse transcriptase
[12] = target: Human immunodeficiency virus type 1 reverse transcriptase (Human immunodeficiency virus 1, UniProt Q72547, V179D); test: Inhibition of HIV1 reverse transcriptase V179D mutant
[13] = Resistance index, Ratio of EC50 for drug-resistant HIV1 with RT Y181C mutation in MT4 cells to EC50 for HIV1 NL43 in MT4 cells
[14] = test system: Human immunodeficiency virus 1; test: Antiviral activity against HIV1 with reverse transcriptase K103N mutation in MT4 cells assessed as inhibition of viral induced cytopathic effect by MTT method; assay type: functional, organism-based; settings: Human immunodeficiency virus 1, MT4
Summary of the method: (§1)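 MT-4 cells infected with the HIV-1 NNRTI-resistant mutant strain. Viable cells scored at day 5 post-infection by the MTT tetrazolium colorimetric method. […] Values are means ± SD from at least two experiments.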

[15] = Cytotoxicity against MT4 cells after 4 days by MTT method; assay type: cell-based; settings: human
Summary of the method: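 Mock-infected (noninfected) MT-4 cells, run in parallel with the antiviral test. Viable cells read by the MTT tetrazolium colorimetric method. […] Means ± SD from at least two experiments. The top concentration was limited where compounds precipitated in the culture medium.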

[16] = target: Human immunodeficiency virus type 1 reverse transcriptase (Human immunodeficiency virus 1, UniProt Q72547, L100I); test: Inhibition of HIV1 reverse transcriptase L100I mutant
[17] = Resistance index, Ratio of EC50 for drug-resistant HIV1 with RT IRLL98 mutation in MT4 cells to EC50 for HIV1 NL43 in MT4 cells
[18] = test system: Human immunodeficiency virus 1; test: Antiviral activity against HIV1 with reverse transcriptase Y181C mutation in MT4 cells assessed as inhibition of viral induced cytopathic effect by MTT method; assay type: functional, organism-based; settings: Human immunodeficiency virus 1, MT4; summary of the method: as §1
[19] = test system: Human immunodeficiency virus 1; test: Resistance index, ratio of Ki for HIV1 reverse transcriptase Y181I mutant to Ki for wild type HIV1 3B reverse transcriptase
Summary of the method: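 Initial velocities came from radioactive nucleotide incorporation into poly(rA)/oligo(dT) 10:1, sampled every 2 min. Inhibitor spanned 0.2–5 Ki, with Lineweaver-Burk and Dixon plots. Fold-resistance is Ki mutant / Ki wild type.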

| SMILES | Ratio CC50/EC50 [1] | Ki [2] | Ratio EC50 [3] | EC50 [4] | Ratio EC50 [5] | Ki [6] | Ki [7] | Ki [8] | EC50 [9] | EC50 [10] | Ki [11] | Ki [12] | Ratio EC50 [13] | EC50 [14] | CC50 at 96 h [15] | Ki [16] | Ratio EC50 [17] | EC50 [18] | Ratio Ki [19] |
| --- | --- | --- | --- | --- | --- | --- | --- | --- | --- | --- | --- | --- | --- | --- | --- | --- | --- | --- | --- |
| CCCN(C)c1nc(Cc2c(F)cccc2F)c(C)c(=O)[nH]1 | >40500 | > 20000 nM | 800 | 1600 nM | 375 | > 20000 nM | > 20000 nM | 8 nM | 55 nM | 2 nM | 100 nM | 200 nM | 19 | 750 nM | > 81000 nM | 18000 nM | 27 | 39 nM |  |
| Cc1c(C(C)c2c(F)cccc2F)nc(N2CCCC(C)C2)[nH]c1=O (stereo unspecified) | >24000 |  | 40 | 120 nM | 64 |  |  |  | 200 nM | 3 nM |  |  | 5 | 193 nM | > 72000 nM |  | 67 | 14 nM |  |
| Cc1c(C(C)c2c(F)cccc2F)nc(N(C)C(C)C)[nH]c1=O (stereo unspecified) | >162000 | 1190 nM | 80 | 40 nM | 12 | 850 nM | 80 nM | 30 nM | 1 nM | 0.5 nM | 40 nM |  | 1.4 | 6 nM | > 81000 nM | 10000 nM | 2 | 0.7 nM | 21 |
| CCN(C)c1nc(Cc2c(F)cccc2F)c(C)c(=O)[nH]1 | >4722 |  | 444 | 8000 nM | 256 |  |  |  | 420 nM | 18 nM |  |  | 39 | 4600 nM | > 85000 nM |  | 23 | 710 nM |  |
| CCCNc1nc(C(C)c2c(F)cccc2F)c(C)c(=O)[nH]1 (stereo unspecified) | 11667 | 3110 nM |  | > 10000 nM | 125 | 5020 nM | 470 nM | 40 nM | 90 nM | 3 nM | 40 nM |  | 20 | 370 nM | 35000 nM | 310 nM | 30 | 60 nM | 125 |
| Cc1c(C(C)c2c(F)cccc2F)nc(N2CCCCC2)[nH]c1=O (stereo unspecified) | >10714 | 3500 nM | 56 | 390 nM | 74 | > 20000 nM | 600 nM | 20 nM | 60 nM | 7 nM | 70 nM | 10 nM | 10 | 520 nM | > 75000 nM | 2000 nM | 9 | 70 nM |  |
| O=c1cc(Cc2c(F)cccc2F)nc(N2CCCCC2)[nH]1 | >6308 | > 20000 nM | 615 | 8000 nM |  | > 20000 nM | > 20000 nM | 200 nM | 2200 nM | 13 nM | 2500 nM | 5000 nM | 55 | > 10000 nM | > 82000 nM | 10000 nM | 169 | 710 nM |  |
| Cc1c(Cc2c(F)cccc2F)nc(N(C)C(C)C)[nH]c1=O | 39500 |  | 1150 | 2300 nM | 600 |  |  |  | 80 nM | 2 nM |  |  | 15 | 1200 nM | 79000 nM |  | 40 | 30 nM |  |
